Bioassay records deposited in PubChem by several laboratories.
The list is not random: actives were taken first. Their share in the collection is about 2.5%.
PGE2 EP2 inh – EP2 receptor (human) inhibition | C6 glioma cells expressing human EP2, cAMP TR-FRET; cells stimulated with saturating PGE2 | inhibition, % at 25 µM | actives 0.52% (n = 260,000);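 active = percent inhibition above 40 after rounding to a whole number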;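 note: rat C6 glioma host cells with rolipram phosphodiesterase inhibitor present; the protocol text gives 20 µM as final concentration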
Target sequence (P43116 whole entry, looked up): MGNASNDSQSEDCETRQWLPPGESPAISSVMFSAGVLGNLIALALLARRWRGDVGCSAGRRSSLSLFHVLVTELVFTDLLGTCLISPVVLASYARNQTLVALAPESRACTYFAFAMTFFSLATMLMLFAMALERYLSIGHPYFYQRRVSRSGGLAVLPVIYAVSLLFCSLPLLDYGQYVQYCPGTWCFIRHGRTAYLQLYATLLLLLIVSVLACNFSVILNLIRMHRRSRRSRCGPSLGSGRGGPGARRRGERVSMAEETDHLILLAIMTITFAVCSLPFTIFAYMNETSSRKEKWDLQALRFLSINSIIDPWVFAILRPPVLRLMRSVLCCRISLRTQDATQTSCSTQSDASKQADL
HKDC1 inhibitor – HKDC1 (human) hexokinase inhibition. Q2TB90. recombinant HKDC1, G6PDH/diaphorase resazurin coupled fluorescence. inhibition, % at 20 µM. actives 0.16% (n = 340,000);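 active = inhibition above about 35% when tested at 20 µM, limit read from the data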;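 note: plate controls were DMSO wells with enzyme for no effect and DMSO wells lacking enzyme for full effect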
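Assay system: in-house recombinant HK5 (HKDC1) enzyme. Input: HKDC1 at 5 µg/mL. Medium: Tris pH 8.0 buffer with MgCl2, Tween-20, BSA, BME. Dosing: single 20 µM dose. Schedule: 90 min reaction incubation at room temperature, dark. Signal: resazurin-to-resorufin fluorescence via G6PDH and diaphorase coupling, 525/613 nm. Controls: DMSO-enzyme wells negative, buffer-substituted wells positive.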
PHOSPHO1 inh – PHOSPHO1 (human) inhibition. recombinant PHOSPHO1, absorbance phosphatase assay. inhibition, % at 13.3 µM. actives 1.1% (n = 290,000). Q8TCT1; in the data active = inhibition above about 60%
Target sequence (Q8TCT1 whole entry, looked up): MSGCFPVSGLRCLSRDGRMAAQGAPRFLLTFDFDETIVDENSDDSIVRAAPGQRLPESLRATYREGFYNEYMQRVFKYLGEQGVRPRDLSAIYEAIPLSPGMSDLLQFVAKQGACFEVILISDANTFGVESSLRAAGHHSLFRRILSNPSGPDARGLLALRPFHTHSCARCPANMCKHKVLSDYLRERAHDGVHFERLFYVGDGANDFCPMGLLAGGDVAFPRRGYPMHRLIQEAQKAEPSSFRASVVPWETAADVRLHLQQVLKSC
Tb hexokinase – blocks Trypanosoma brucei hexokinase 1 activity; recombinant TbHK1, G6PDH-coupled NADH A340; inhibition, % at 10 µM; actives 0.11% (n = 220,000);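 active = inhibition of 50% or more in the single-dose primary screen; inactive = inhibition below 50%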
EP2 mod – modulators of human EP2 prostaglandin E2 receptor. EP2-expressing cells, cAMP HTRF FRET, PGE2 co-stimulation. induction, % at 25 µM. actives 0.83% (n = 260,000). AID 940;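 active = compounds whose cAMP rise, as percent of the full-agonist control response, exceeds 60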;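 note: rat C6 glioma line stably carrying human EP2 under a CMV promoter; the protocol text gives 20 µM as final concentration; 100% = response of wells given 1 µM PGE2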
PfGluPho inh – PfG6PD (Plasmodium falciparum) enzyme inhibition. actives 0.78% (n = 350,000). PfGluPho enzyme, NADPH resazurin-diaphorase fluorescence. inhibition, % at 20 µM;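 active = inhibition reaching at least a set limit at 20 µM in the primary screen, cut at about 59% in these data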;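 note: 0% = DMSO wells with substrate and 100% = DMSO wells lacking glucose-6-phosphate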
* hit, by the source's call; . = no result given.

SMILES | PGE2 EP2 inh | HKDC1 inhibitor | PHOSPHO1 inh | Tb hexokinase | EP2 mod | PfGluPho inh
COc1ccc(Cn2nnnc2C(c2cc3ccc(OC)cc3[nH]c2=O)N2CCCCCC2)cc1 (stereo not drawn) | 3 | -4 | 86* | -22 | -8 | 11
Cc1cccc(NC(=O)C2CC(=O)n3cnnc3S2)c1 (stereo not drawn) | 19 | -6 | 95* | -3 | -49 | 2
C=CCn1c(N2CCCC(C)C2)nc2c1c(=O)[nH]c(=O)n2C (stereo not drawn) | 4 | . | . | . | 7 | .
COCCCn1c(SCC(=O)Nc2ccc(F)cc2)nnc1-c1ccco1 | 11 | . | . | . | -36 | .
CCc1ccc2[nH]c(=O)c(CN(CCO)C(=O)c3ccccc3C)cc2c1 | 11 | . | . | . | -38 | .
S=C(NN=C1CCCCCC1)Nc1ccc(Cl)cc1 | 11 | -28 | 85* | 2 | 0 | 4
COc1ccc(-c2cc(C(F)(F)F)nc(SCC(=O)NC3CCCCC3)n2)cc1 | 11 | . | . | . | -124 | .
Cc1ccc(Oc2nc(-c3ccccc3)ncc2S(=O)(=O)c2ccc(C)cc2)cc1 | 8 | 0 | 6 | -9 | 38 | -18
COc1ccc(C(=O)Nc2nnc(-c3cccs3)s2)cc1 | 24 | -5 | 12 | -24 | 0 | -12
O=C(NC1CCS(=O)(=O)C1)/C(=C/c1ccc(Cl)cc1)NC(=O)c1ccccc1 (stereo not drawn) | 9 | -11 | 181* | -2 | 22 | -9
COc1ccccc1NC(=O)Nc1nnc(-c2ccco2)s1 | . | . | 34 | -4 | -19 | .
O=C(Cc1ccc(Cl)cc1)Nc1ccc(S(=O)(=O)N2CCCCC2)cc1 | 17 | . | . | . | -39 | .
O=C(O)CCCCCC[C@H]1C(=O)NC(=O)N1CC[C@@H](O)C1CCCCC1 | 14 | . | . | . | 100* | .
COc1ccc(S(=O)(=O)N2CCC(O)(c3ccc(Cl)cc3)CC2)cc1OC | 11 | 1 | 64* | -3 | -39 | -5
O=C(Cc1ccc([N+](=O)[O-])cc1)N1N=C2CCCCC2C1(O)C(F)(F)F (stereo not drawn) | 3 | -5 | 27 | -4 | 72* | 4
Cc1ccc(-n2c(C3CC3c3ccc(Cl)cc3)n[nH]c2=S)cc1 (stereo not drawn) | 3 | 10 | 97* | -5 | 48 | 16
COc1ccc([C@H](C)NC[C@H](O)c2ccc(O)c(NC=O)c2)cc1 | 12 | 0 | 24 | 5 | 81* | 13
CCOc1ccccc1C1C(C#N)=C(N)SC(N)=C1C#N | . | -2 | 70* | -20 | 37 | 41
N#Cc1c(SCc2ccccc2)sc(C(=O)c2ccccc2)c1N | 15 | 3 | 73* | 28 | 3 | -9
Cc1ccc(N2CC(C(=O)NC3CCCC3)CC2=O)cc1 (stereo not drawn) | 50* | . | . | . | -30 | .
Cn1c(=S)[nH]c2ccccc21 | 0 | -1 | 74* | -1 | 13 | 4
Cc1ccc2cc(CN(Cc3nnnn3C3CCCC3)C3CCCCC3)c(=O)[nH]c2c1 | 9 | . | . | . | 1 | .
Oc1c(C(c2ccco2)N2CCOCC2)sc2ncnn12 (stereo not drawn) | 5 | -6 | 90* | -18 | 3 | 38
COC(=O)[C@@H]1CN(C(=O)c2ccccc2F)C[C@H]1c1ccc(OC)cc1 | . | . | . | . | -3 | .
CCOc1cc(C2NC(=O)NC(C)=C2C(=O)OC(C)(C)C)ccc1O (stereo not drawn) | 7 | . | . | . | -21 | .
SMILES | PGE2 EP2 inh | HKDC1 inhibitor | PHOSPHO1 inh | Tb hexokinase | EP2 mod | PfGluPho inh
CCCn1c(NCc2ccccc2)nc2c1c(=O)n(C)c(=O)n2C | 13 | . | . | . | 5 | .
O=C(NCC1CCN(c2ccc(S(=O)(=O)N3CCCC3)cc2)CC1)C1CCC1 | 8 | . | . | . | 11 | .
Cc1cc(Oc2ccc(OCC(N)=O)nn2)nc(Cl)n1 | -3 | -9 | 2 | -4 | 20 | -6
CC(C)(C)c1ccc(-c2noc(CNC(=O)c3ccco3)n2)cc1 | . | 2 | 15 | . | . | 50
S=P(c1ccc(N2CCOCC2)cc1N1CCOCC1)(N1CCOCC1)N1CCOCC1 | . | -6 | 85* | . | . | 45
CCN(CC)c1ccc(C(=O)O)cc1 | 10 | 5 | -15 | 2 | 25 | -12
COc1ccc(CCN2CC(C(=O)N(C)CCn3nc(C)cc3C)CCC2=O)cc1 (stereo not drawn) | . | 2 | 7 | . | . | 6
CCCn1cc(S(=O)(=O)CC(=O)N2CCc3ccccc32)c2ccccc21 | 4 | 19 | 14 | -1 | -4 | 19
CC1(C)Cc2nc3sc(C(=O)NN)c(N)c3cc2CO1 | 9 | . | . | . | -45 | .
CC(C)=Cc1oc2ccc([N+](=O)[O-])cc2c1N1CCOCC1 | 5 | -5 | -6 | -1 | 64* | 0
O=C(c1ccccc1)c1ccc(O)cc1O | 5 | 1 | -4 | -63 | -1 | -8
CC(C(=O)NCc1ccc(Cl)cc1)n1cccc1C(=O)c1ccccc1 (stereo not drawn) | . | -4 | 60 | . | . | -5
O=C(CSc1nnc(Nc2ccccc2F)s1)NCc1ccco1 | 10 | -2 | 87* | -7 | -27 | 10
CC(C)NC(=O)c1ccc2c(=O)n(C3CCCC3)c(=S)[nH]c2c1 | 12 | -3 | 16 | -1 | -9 | 3
CCNc1nc(NCC)nc(SCCOC(=O)c2ccccc2)n1 | 6 | 3 | 3 | 9 | 63* | 3
CCOC(=O)c1sc(NC(=O)c2cc(I)ccc2Cl)nc1C | 16 | . | . | . | -78 | .
Cc1cc2ccccc2nc1SCCN1CCCCC1 | 15 | . | . | . | 18 | .
CCC1=[N+](C)CCn2c(C)ccc21 | -8 | -8 | 69* | -64 | -6 | 13
O=C(c1cccs1)N(Cc1ccco1)c1nc(-c2ccccc2)cs1 | 10 | . | . | . | 32 | .
CN(C)c1ccc(/C=C/C(=O)c2cccnc2)cc1 | 8 | 3 | 60* | -6 | -35 | -1
CCOCCCNC(=O)c1cc(-c2cccnc2)nc2ccc(S(=O)(=O)N3CCC(C)CC3)cc12 | . | -1 | 75* | . | . | -7
c1ccc(Cc2nnc3sc(-c4cccnc4)nn23)cc1 | 5 | 0 | 10 | -2 | 7 | 27
O=C1OCCC1Sc1nc2cc(Cl)ccc2n1Cc1ccccc1 (stereo not drawn) | 10 | 7 | 89* | 3 | -10 | 24
CC(C)(C)c1nnc(NC(=O)c2ccc3c(c2)OCO3)s1 | . | -6 | -95 | . | . | 105*
Oc1c(C(c2ccccc2)N2CCCCC2)sc2ncnn12 (stereo not drawn) | 10 | -6 | -5 | 1 | 13 | 8
CCn1c(SCC(=O)N2CCCC2)nnc1-c1ccc(OC)c(OC)c1 | 3 | . | . | . | -3 | .
Cc1ccc(-n2c(=O)[nH]c3c(oc4ccccc43)c2=O)cc1 | 9 | 6 | -8 | -10 | -39 | -5
COc1ccc([C@@H](C)c2cc3c(cc2O)OCO3)cc1 | 13 | . | . | . | -14 | .
O=C(O)CCCN1C(=O)/C(=C\c2ccc(-c3nc4ccccc4s3)o2)SC1=S | 1 | 5 | 93* | -2 | 0 | 11
Cn1c(SC(C(=O)Nc2ccc(F)cc2)c2ccccc2)nc2ccccc21 (stereo not drawn) | 4 | -6 | 8 | 4 | 1 | 18
